In brackets after ≈: the same amount, converted by molar mass. Activity calls are given as the source filed them. The rule behind the calls is not given here. *1 amine or outer side, *2 acyl side, *3 side chain or, on linkers, in order; H or OH if unused. Where a SMILES comes first, the peptide text is derived from it. [ ]: non-standard residue; d: D form. X1 = CC[C@@H](C)[C@@H](O[*:1])C(=O)[*:2]; NMeVal(β-OH) = CN[C@H](C(=O)O)C(C)(C)O; NMeF = CN[C@@H](Cc1ccccc1)C(=O)O; aIle = CC[C@@H](C)[C@H](N)C(=O)O; NMeV = CN[C@H](C(=O)O)C(C)C
Legend:
[1] = biological target: ATP binding cassette transporter Abc1p (Issatchenkia orientalis) (UniProt Q09GQ4); experiment: Inhibition of Candida krusei ABC1 expressed in Saccharomyces cerevisiae isolate ADdelta at 20 nM; conditions: Pichia kudriavzevii
[2] = biological target: ATP binding cassette transporter Abc1p (Issatchenkia orientalis) (UniProt Q09GQ4); experiment: Inhibition of Candida krusei ABC1 expressed in Saccharomyces cerevisiae isolate ADdelta at 8 nM; conditions: Pichia kudriavzevii
Pichia kudriavzevii [3] = experiment: Antimicrobial activity against Candida krusei B2399 after 48 hrs by liquid microdilution assay; assay type: functional; conditions: B2399, 48 h
Summary of the method: (§1)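 Liquid broth microdilution susceptibility assay in CSM medium at pH 7.0, which was also the medium used for the expression studies. Fungal strains were maintained in YPD. The S. cerevisiae test strains carry C. krusei ABC1 or fungal ERG11 alleles integrated at the chromosomal PDR5 locus.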

Pichia kudriavzevii [4] = experiment: Antimicrobial activity against Candida krusei IFO0011 after 48 hrs by liquid microdilution assay; assay type: functional; conditions: IFO0011, 48 h; summary of the method: as §1
Pichia kudriavzevii [5] = experiment: Antimicrobial activity against Candida krusei NZCDC 89.021 after 48 hrs by liquid microdilution assay; assay type: functional; conditions: NZCDC 89.021, 48 h; summary of the method: as §1
Pichia kudriavzevii [6] = experiment: Antimicrobial activity against Candida krusei NZCDC 89.102 after 48 hrs by liquid microdilution assay; assay type: functional; conditions: NZCDC 89.102, 48 h; summary of the method: as §1
Pichia kudriavzevii [7] = experiment: Antimicrobial activity against Candida krusei NZCDC 89.221 after 48 hrs by liquid microdilution assay; assay type: functional; conditions: NZCDC 89.221, 48 h; summary of the method: as §1
Pichia kudriavzevii [8] = experiment: Antimicrobial activity against Candida krusei NZCDC 90.147 after 48 hrs by liquid microdilution assay; assay type: functional; conditions: NZCDC 90.147, 48 h; summary of the method: as §1
Pichia kudriavzevii [9] = experiment: Antimicrobial activity against Candida krusei B2399 after 48 hrs by CLSI method; assay type: functional; conditions: B2399, 48 h
Summary of the method: (§2)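 Azole MICs were determined by the CLSI M27-A2 broth microdilution reference method. They were interpreted against the CLSI breakpoints. Strains were maintained in YPD medium (1% yeast extract, 2% peptone, 2% glucose).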

Pichia kudriavzevii [10] = experiment: Antimicrobial activity against Candida krusei IFO0011 after 48 hrs by CLSI method; assay type: functional; conditions: IFO0011, 48 h; summary of the method: as §2
Pichia kudriavzevii [11] = experiment: Antimicrobial activity against Candida krusei NZCDC 89.021 after 48 hrs by CLSI method; assay type: functional; conditions: NZCDC 89.021, 48 h; summary of the method: as §2
Pichia kudriavzevii [12] = experiment: Antimicrobial activity against Candida krusei NZCDC 89.102 after 48 hrs by CLSI method; assay type: functional; summary of the method: as §2
Pichia kudriavzevii [13] = experiment: Antimicrobial activity against Candida krusei NZCDC 89.221 after 48 hrs by CLSI method; assay type: functional; summary of the method: as §2
Pichia kudriavzevii [14] = experiment: Antimicrobial activity against Candida krusei NZCDC 90.147 after 48 hrs by CLSI method; assay type: functional; summary of the method: as §2
Saccharomyces cerevisiae [15] = experiment: Antimicrobial activity against Saccharomyces cerevisiae isolate ADdelta overexpressing Abc1p after 48 hrs by liquid microdilution assay; assay type: functional; summary of the method: as §1
Saccharomyces cerevisiae [16] = experiment: Antimicrobial activity against Saccharomyces cerevisiae isolate ADdelta overexpressing Saccharomyces cerevisiae ERG11 after 48 hrs by liquid microdilution assay; assay type: functional; summary of the method: as §1
Saccharomyces cerevisiae [17] = experiment: Antimicrobial activity against Saccharomyces cerevisiae isolate ADdelta overexpressing Candida albicans ERG11A after 48 hrs by liquid microdilution assay; assay type: functional; summary of the method: as §1
Saccharomyces cerevisiae [18] = experiment: Antimicrobial activity against Saccharomyces cerevisiae isolate AD overexpressing Candida krusei ERG11C after 48 hrs by liquid microdilution assay; assay type: functional; summary of the method: as §1
Saccharomyces cerevisiae [19] = experiment: Antimicrobial activity against Saccharomyces cerevisiae isolate ADdelta overexpressing Candida krusei ERG11g after 48 hrs by liquid microdilution assay; assay type: functional; summary of the method: as §1
Saccharomyces cerevisiae [20] = experiment: Fold resistant, ratio of MIC for Saccharomyces cerevisiae isolate ADdelta overexpressing Saccharomyces cerevisiae ERG11 to MIC for Saccharomyces cerevisiae isolate ADdelta overexpressing Abc1p; assay type: functional
Summary of the method: (§3)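 Fold resistance is the ratio of azole MICs between S. cerevisiae overexpressing strains. The MICs were measured by liquid broth microdilution in CSM medium at pH 7.0. The ERG11 or ABC1 constructs are integrated at the PDR5 locus.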

Saccharomyces cerevisiae [21] = experiment: Fold resistant, ratio of MIC for Saccharomyces cerevisiae isolate ADdelta overexpressing Candida albicans ERG11A to MIC for Saccharomyces cerevisiae isolate ADdelta overexpressing Abc1p; assay type: functional; summary of the method: as §3
Saccharomyces cerevisiae [22] = experiment: Fold resistant, ratio of MIC for Saccharomyces cerevisiae isolate ADdelta overexpressing Candida krusei ERG11C to MIC for Saccharomyces cerevisiae isolate ADdelta overexpressing Abc1p; assay type: functional; summary of the method: as §3
Saccharomyces cerevisiae [23] = experiment: Fold resistant, ratio of MIC for Saccharomyces cerevisiae isolate ADdelta overexpressing Candida krusei ERG11g to MIC for Saccharomyces cerevisiae isolate ADdelta overexpressing Abc1p; assay type: functional; summary of the method: as §3
[24] = biological target: ATP binding cassette transporter Abc1p (Issatchenkia orientalis) (UniProt Q09GQ4); experiment: Inhibition of Candida krusei ABC1 expressed in Saccharomyces cerevisiae isolate ADdelta at 23 nM; conditions: Pichia kudriavzevii
Pichia kudriavzevii [25] = experiment: Increase in ERG11 mRNA expression in Candida krusei B2399 at MIC concentration after 1 hr by hot-phenol extraction based Northern blotting; assay type: functional, organism-based
Summary of the method: (§4)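 Northern blot. Logarithmically grown C. krusei B2399 was exposed to azoles for 60 min (FLC 1x MIC; VRC, MCZ, ITC 2x MIC) or to FLC at 1x MIC over a time course. About 100 OD units of cells were harvested. Total RNA was extracted with hot phenol, and 10 µg was run on 1.2% denaturing agarose. Blots were probed with radiolabelled ABC1 or ERG11, with ACT1 as internal control.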

Pichia kudriavzevii [26] = experiment: Increase in ERG11 mRNA expression in Candida krusei B2399 at > 200 ug/ml after up to 320 mins by hot-phenol extraction based Northern blotting; assay type: functional, organism-based; summary of the method: as §4
Pichia kudriavzevii [27] = experiment: Increase in ABC1 mRNA expression in Candida krusei B2399 at MIC concentration after 320 mins by hot-phenol extraction based Northern blotting; assay type: functional, organism-based; summary of the method: as §4
Pichia kudriavzevii [28] = experiment: Increase in ERG11 mRNA expression in Candida krusei B2400 at MIC concentration after 80 mins by hot-phenol extraction based Northern blotting; assay type: functional, organism-based
[29] = biological target: ATP binding cassette transporter Abc1p (Issatchenkia orientalis) (UniProt Q09GQ4); experiment: Inhibition of Candida krusei B2399 Abc1p assessed as fractional inhibitory concentration index at 2.5 ug/ml after 48 hrs by checkerboard susceptibility assay; conditions: Pichia kudriavzevii
Summary of the method: (§5)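 Checkerboard susceptibility assay combining the Abc1p inhibitor with FLC or ITC. MICs were determined at various inhibitor concentrations. The fractional inhibitory concentration index was calculated for each combination.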

[30] = biological target: ATP binding cassette transporter Abc1p (Issatchenkia orientalis) (UniProt Q09GQ4); experiment: Inhibition of Candida krusei […] expressed in Saccharomyces cerevisiae isolate ADdelta assessed as fractional inhibitory concentration index at 2.5 ug/ml after 48 hrs by checkerboard susceptibility assay; conditions: Pichia kudriavzevii; summary of the method: as §5
[31] = biological target: ATP binding cassette transporter Abc1p (Issatchenkia orientalis) (UniProt Q09GQ4); experiment: Inhibition of Candida krusei ABC1 expressed in Saccharomyces cerevisiae isolate ADdelta at 19 nM; conditions: Pichia kudriavzevii
Summary of the method: (§6)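 Agarose disk-diffusion test of S. cerevisiae AD overexpressing C. krusei Abc1p, with the parent AD strain as comparison. Cells were pregrown from YPD overnight into CSM to mid-log at 30°C. They were seeded at OD600 0.008 in CSM with 0.6% agarose, overlaid on CSM agar (pH 7.0). Paper disks carrying set nmol amounts of xenobiotic were applied, and plates were incubated at 30°C for 48 h before reading growth inhibition zones.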

[32] = biological target: ATP binding cassette transporter Abc1p (Issatchenkia orientalis) (UniProt Q09GQ4); experiment: Inhibition of Candida krusei ABC1 expressed in Saccharomyces cerevisiae isolate ADdelta at 16 nM; conditions: Pichia kudriavzevii; summary of the method: as §6
[33] = biological target: ATP binding cassette transporter Abc1p (Issatchenkia orientalis) (UniProt Q09GQ4); experiment: Inhibition of Candida krusei ABC1 expressed in Saccharomyces cerevisiae isolate ADdelta at 7 nM; conditions: Pichia kudriavzevii
[34] = biological target: ATP binding cassette transporter Abc1p (Issatchenkia orientalis) (UniProt Q09GQ4); experiment: Inhibition of Candida krusei ABC1 expressed in Saccharomyces cerevisiae isolate ADdelta at 2 nM; conditions: Pichia kudriavzevii
[35] = biological target: ATP binding cassette transporter Abc1p (Issatchenkia orientalis) (UniProt Q09GQ4); experiment: Inhibition of Candida krusei ABC1 expressed in Saccharomyces cerevisiae isolate ADdelta at 0.37 nM; conditions: Pichia kudriavzevii
[36] = biological target: ATP binding cassette transporter Abc1p (Issatchenkia orientalis) (UniProt Q09GQ4); experiment: Inhibition of Candida krusei Abc1p expressed in Saccharomyces cerevisiae isolate AD assessed as reduction of itraconazole MIC at 5 ug after 48 hrs by agarose diffusion assay; conditions: Pichia kudriavzevii
[37] = biological target: ATP binding cassette transporter Abc1p (Issatchenkia orientalis) (UniProt Q09GQ4); experiment: Inhibition of Candida krusei B2399 Abc1p assessed as reduction of itraconazole MIC at 5 ug after 48 hrs by agarose diffusion assay; conditions: Pichia kudriavzevii
[38] = biological target: ATP binding cassette transporter Abc1p (Issatchenkia orientalis) (UniProt Q09GQ4); experiment: Inhibition of Candida krusei IF011 Abc1p assessed as reduction of itraconazole MIC at 5 ug after 48 hrs by agarose diffusion assay; conditions: Pichia kudriavzevii

C=C1[C@@H](C)[C@H]2[C@H](Cc3ccccc3)NC(=O)[C@]23[C@H](OC(C)=O)/C=C/[C@@](C)(O)C(=O)[C@@H](C)C/C=C/[C@H]3[C@@H]1O
Activity [1]: Active

CO[C@@H]1C[C@@H](C[C@H]2CC[C@H](C)[C@H]([C@@H](C)C(=O)O)O2)O[C@]2(O[C@](C)([C@H]3CC[C@@](C)([C@@H]4O[C@@H]([C@H]5O[C@@](O)(CO)[C@H](C)C[C@@H]5C)C[C@@H]4C)O3)C[C@H]2C)[C@@H]1C
Activity [2]: Active

OC(Cn1cncn1)(Cn1cncn1)c1ccc(F)cc1F [FLUCONAZOLE]
MIC (Pichia kudriavzevii [3]): 256 µg/mL (≈ 836 µM)
MIC (Pichia kudriavzevii [4]): 256 µg/mL (≈ 836 µM)
MIC (Pichia kudriavzevii [5]): 256 µg/mL (≈ 836 µM)
MIC (Pichia kudriavzevii [6]): 256 µg/mL (≈ 836 µM)
MIC (Pichia kudriavzevii [7]): 256 µg/mL (≈ 836 µM)
MIC (Pichia kudriavzevii [8]): 256 µg/mL (≈ 836 µM)
MIC (Pichia kudriavzevii [9]): 32 µg/mL (≈ 104 µM)
MIC (Pichia kudriavzevii [10]): 128 µg/mL (≈ 418 µM)
MIC (Pichia kudriavzevii [11]): 32 µg/mL (≈ 104 µM)
MIC (Pichia kudriavzevii [12]): 32 µg/mL (≈ 104 µM)
MIC (Pichia kudriavzevii [13]): 32 µg/mL (≈ 104 µM)
MIC (Pichia kudriavzevii [14]): 128 µg/mL (≈ 418 µM)
MIC (Saccharomyces cerevisiae [15]): 0.5 µg/mL (≈ 1.63 µM)
MIC (Saccharomyces cerevisiae [16]): 2 µg/mL (≈ 6.53 µM)
MIC (Saccharomyces cerevisiae [17]): 2 µg/mL (≈ 6.53 µM)
MIC (Saccharomyces cerevisiae [18]): 4 µg/mL (≈ 13.1 µM)
MIC (Saccharomyces cerevisiae [19]): 64 µg/mL (≈ 209 µM)
ratio (Saccharomyces cerevisiae [20]): 4
ratio (Saccharomyces cerevisiae [21]): 4
ratio (Saccharomyces cerevisiae [22]): 8
ratio (Saccharomyces cerevisiae [23]): 128
Activity [24]: inactive
Activity (Pichia kudriavzevii [25]): Active
Activity (Pichia kudriavzevii [26]): inactive
Activity (Pichia kudriavzevii [27]): Active
Activity (Pichia kudriavzevii [28]): Active
fractional inhibitory concentration index (FICI) [29]: 0.35
fractional inhibitory concentration index (FICI) [30]: 0.112

Nc1nc(=O)[nH]cc1F
Activity [31]: inactive

CC/N=c1\cc2oc3cc(NCC)c(C)cc3c(-c3ccccc3C(=O)OCC)c-2cc1C
Activity [32]: Active

CC[C@@H](C)[C@@H]1NC(=O)[C@@H]2CCCN2C(=O)[C@H](Cc2ccccc2)N(C)C(=O)[C@H](Cc2ccccc2)NC(=O)[C@H](C(C)C)N(C)C(=O)[C@@H]([C@H](C)CC)OC(=O)[C@H](C(C)(C)O)N(C)C(=O)[C@H](CC(C)C)NC(=O)[C@H](C(C)C)N(C)C1=O (cyclo(F[NMeF]P[aIle][NMeV]L[NMeVal(β-OH)][X1][NMeV]))
Activity [33]: inactive

C/C=C/C/C=C/CCC(=O)[C@H]1O[C@H]1C(N)=O
Activity [34]: Active

C[C@@H]1C[C@@H]([C@H](O)CC2CC(=O)NC(=O)C2)C(=O)[C@@H](C)C1
Activity [35]: Active

C=CC[C@@H]1/C=C(\C)C[C@H](C)C[C@H](OC)[C@H]2O[C@@](O)(C(=O)C(=O)N3CCCC[C@H]3C(=O)O[C@H](/C(C)=C/[C@@H]3CC[C@@H](O)[C@H](OC)C3)[C@H](C)[C@@H](O)CC1=O)[C@H](C)C[C@@H]2OC
Activity [36]: Active
Activity [37]: Active
Activity [38]: Active

— ChEMBL document CHEMBL1649122, “Abc1p is a multidrug efflux transporter that tips the balance in favor of innate azole resistance in Candida krusei” (2009)
